According to ChEMBL document CHEMBL3272019, “Synthesis and some properties and antitumor effects of the actinomycin lactam analog, (di(1-L-alpha, beta-diaminopropionic))actinomycin D1” (1976):
In brackets after ≈: the same amount, converted by molar mass. Activity calls are given as the source filed them. The rule behind the calls is not given here. Starred links: 1 amine or outer side, 2 acyl side, 3 side chain; linkers in the order of their positions; H or OH if unused. Positions of bridges follow the written chain, without caps; N, C: chain ends. Non-standard residues stand in square brackets, D forms with d. Residues, ends and D or L forms follow the SMILES beside them. Chains are numbered I, II in the order given. Actinocin(1to9) = Cc1c2oc3c(C)ccc(C(=O)[*:2])c3nc-2c(C(=O)[*:1])c(N)c1=O; NMeV = CN[C@H](C(=O)O)C(C)C; Sar = CNCC(=O)O

Columns and labels:
L1210 [1] = assay: Antitumor activity against mouse L1210 cells allografted in BDF1 mouse assessed as mean survival time at 0.05 mg/kg/injection, ip administered daily for 9 days (reference value: 9.6 days); type: functional; conditions: route intraperitoneal
B16 [2] = assay: Antitumor activity against mouse B16 cells allografted in BDF1 mouse assessed as mean survival time at 0.4 mg/kg/injection, ip administered as single dose (reference value: 28 days); type: functional; conditions: route intraperitoneal
In short: (§1)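 B16 melanoma in mice, standard screening method. Schedules were daily on days 1–9, on days 1, 5 and 9, or a single day-1 injection, each over a four- to fivefold dose range. Survival time (range of individual deaths) was recorded, percent increase in life-span computed against untreated controls, and survivors tallied.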

L1210 [3] = assay: Antitumor activity against mouse L1210 cells allografted in BDF1 mouse assessed as increase in life span at 0.4 mg/kg/injection, ip administered as single dose; type: functional; conditions: route intraperitoneal
L1210 [4] = assay: Antitumor activity against mouse L1210 cells allografted in BDF1 mouse assessed as mean survival time at 0.3 mg/kg/injection, ip administered intermittently on days 1, 5 and 9 (reference value: 9.6 days); type: functional; conditions: route intraperitoneal
Sarcina = assay: Antibacterial activity against Sarcina subflava assessed as growth inhibition; type: functional
Staphylococcus aureus = assay: Antibacterial activity against Penicillin-resistant Staphylococcus aureus assessed as growth inhibition; type: functional
Bacillus subtilis = assay: Antibacterial activity against Bacillus subtilis Marburg assessed as growth inhibition; type: functional
L1210 [5] = assay: Antitumor activity against mouse L1210 cells allografted in BDF1 mouse assessed as mean survival time at 0.4 mg/kg/injection, ip administered as single dose (reference value: 9.6 days); type: functional; conditions: route intraperitoneal
B16 [6] = assay: Antitumor activity against mouse B16 cells allografted in BDF1 mouse assessed as increase in life span at 0.4 mg/kg/injection, ip administered as single dose measured on day 60; type: functional; conditions: 1440 h, route intraperitoneal; in short: as §1
B16 [7] = assay: Antitumor activity against mouse B16 cells allografted in BDF1 mouse assessed as mean survival time at 0.025 mg/kg/injection, ip administered daily for 9 days (reference value: 28 days); type: functional; conditions: route intraperitoneal; in short: as §1
P388 [8] = assay: Antitumor activity against mouse P388 cells allografted in BDF1 mouse assessed as mean survival time at 0.4 mg/kg/injection, ip administered as single dose (reference value: 10.5 days); type: functional; conditions: route intraperitoneal
In short: (§2)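 P388 leukaemia: 10⁶ cells implanted ip on day 0 into groups of eight male BDF mice. Dosing was ip daily on days 1–9, on days 1, 5 and 9, or as a single day-1 dose, over four- to fivefold dose ranges. Median survival time (range of deaths) and percent increase in life-span were recorded, with survivors/total counted at day 60.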

P388 [9] = assay: Antitumor activity against mouse P388 cells allografted in BDF1 mouse assessed as increase in life span at 0.3 mg/kg/injection, ip administered intermittently on days 1, 5 and 9 measured on day 60; type: functional; conditions: 1440 h, route intraperitoneal; in short: as §2
Homo sapiens [10] = species on record: Homo sapiens; assay: Binding affinity to poly[d(DAP-T)] (unknown origin) at 14.3 uM by visible and near-UV CD spectrophotometry
In short: (§3)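 Visible and near-UV CD spectra of actinomycin D recorded free and with polynucleotide, in 0.01 M sodium phosphate pH 7.0 at about 23°, in 1-cm tandem cylindrical quartz cells. DNA levels were given as nucleotide phosphorus: PM2 0.54 mM, calf thymus 0.50 mM, poly[d(DAP-A-T)] 0.12 mM and poly[d(DAP-T)] 0.27 mM. Drug concentration was set from the 440 nm extinction coefficient (24450 M⁻¹ cm⁻¹).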

B16 [11] = assay: Antitumor activity against mouse B16 cells allografted in BDF1 mouse assessed as increase in life span at 0.3 mg/kg/injection, ip administered intermittently on days 1, 5 and 9 measured on day 60; type: functional; conditions: 1440 h, route intraperitoneal; in short: as §1
B16 [12] = assay: Antitumor activity against mouse B16 cells allografted in BDF1 mouse assessed as increase in life span at 0.025 mg/kg/injection, ip administered daily for 9 days measured on day 60; type: functional; conditions: route intraperitoneal; in short: as §1
P388 [13] = assay: Antitumor activity against mouse P388 cells allografted in BDF1 mouse assessed as increase in life span at 0.4 mg/kg/injection, ip administered as single dose measured on day 60; type: functional; conditions: 1440 h, route intraperitoneal; in short: as §2
P388 [14] = assay: Antitumor activity against mouse P388 cells allografted in BDF1 mouse assessed as increase in life span at 0.05 mg/kg/injection, ip administered daily for 9 days measured on day 60; type: functional; conditions: route intraperitoneal; in short: as §2
Calf thymus DNA = assay: Binding affinity to calf thymus DNA at 34.5 uM by visible and near-UV CD spectrophotometry; type: nucleic-acid assay; conditions: Bos taurus; in short: as §3
L1210 [15] = assay: Antitumor activity against mouse L1210 cells allografted in BDF1 mouse assessed as increase in lifespan at 0.3 mg/kg/injection, ip administered intermittently on days 1, 5 and 9; type: functional; conditions: route intraperitoneal
P388 [16] = assay: Antitumor activity against mouse P388 cells allografted in BDF1 mouse assessed as mean survival time at 0.3 mg/kg/injection, ip administered intermittently on days 1, 5 and 9 (reference value: 10.5 days); type: functional; conditions: route intraperitoneal; in short: as §2
B16 [17] = assay: Antitumor activity against mouse B16 cells allografted in BDF1 mouse assessed as mean survival time at 0.3 mg/kg/injection, ip administered intermittently on days 1, 5 and 9 (reference value: 28 days); type: functional; conditions: route intraperitoneal; in short: as §1
[18] = system: Pseudoalteromonas phage PM2; assay: Binding affinity to bacteriophage PM2 DNA at 31 uM by visible and near-UV CD spectrophotometry; in short: as §3
Homo sapiens [19] = species on record: Homo sapiens; assay: Binding affinity to poly[d(DAP-A-T)] (unknown origin) at 14.3 uM by visible and near-UV CD spectrophotometry; in short: as §3
L1210 [20] = assay: Antitumor activity against mouse L1210 cells allografted in BDF1 mouse assessed as increase in life span at 0.05 mg/kg/injection, ip administered daily for 9 days; type: functional; conditions: 216 h, route intraperitoneal
P388 [21] = assay: Antitumor activity against mouse P388 cells allografted in BDF1 mouse assessed as mean survival time at 0.05 mg/kg/injection, ip administered daily for 9 days (reference value: 10.5 days); type: functional; conditions: route intraperitoneal; in short: as §2

Cc1c2oc3c(C)ccc(C(=O)N[C@@H]4C(=O)N[C@H](C(C)C)C(=O)N5CCC[C@H]5C(=O)N(C)CC(=O)N(C)[C@@H](C(C)C)C(=O)O[C@@H]4C)c3nc-2c(C(=O)N[C@@H]2C(=O)N[C@H](C(C)C)C(=O)N3CCC[C@H]3C(=O)N(C)CC(=O)N(C)[C@@H](C(C)C)C(=O)O[C@@H]2C)c(N)c1=O [DACTINOMYCIN] (I: T[dV]P[Sar][NMeV] / II: T[dV]P[Sar][NMeV]; ester I:1-I:C, II:1-II:C; linker I:N-II:N via Actinocin(1to9))
MST (L1210 [1]): 13.6 days | MST (B16 [2]): 38.5 days | ILS at 0.4 mg/kg (L1210 [3]): 31% | MST (L1210 [4]): 14 days | MIC (Sarcina): 0.045 µg/mL (≈ 0.0358 µM) | MIC (Staphylococcus aureus): 0.05 µg/mL (≈ 0.0398 µM) | MIC (Bacillus subtilis): 0.09 µg/mL (≈ 0.0717 µM) | IC50 (Bacillus subtilis; read-out: ID50 (the source's name)): 0.05 µg/mL (≈ 0.0398 µM) | MST (L1210 [5]): 12.6 days | ILS at 0.4 mg/kg (B16 [6]): 38% | MST (B16 [7]): 45 days | MST (P388 [8]): 22 days | ILS at 0.3 mg/kg (P388 [9]): 262% | Activity (Homo sapiens [10]): Active | ILS at 0.3 mg/kg (B16 [11]): 48% | ILS at 0.025 mg/kg (B16 [12]): 61% | ILS at 0.4 mg/kg (P388 [13]): 110% | ILS at 0.05 mg/kg (P388 [14]): 171% | Activity (Calf thymus DNA): Active | ILS at 0.3 mg/kg (L1210 [15]): 45% | MST (P388 [16]): 38 days | MST (B16 [17]): 41.5 days | Activity [18]: Active | Activity (Homo sapiens [19]): Active | ILS at 0.05 mg/kg (L1210 [20]): 42% | MST (P388 [21]): 28.5 days
